Here are results for 6 compounds from ChEMBL document CHEMBL2157916, “Design and synthesis of potent hydroxyethylamine (HEA) BACE-1 inhibitors carrying prime side 4,5,6,7-tetrahydrobenzazole and 4,5,6,7-tetrahydropyridinoazole templates” (Bioorg Med Chem Lett, 2012).

The structures appear in SMILES notation.

Data set [1] is described as follows: Apparent permeability across human Caco2 cells. The data set is classed as ADME, cell-based. The conditions noted are these: Caco-2. (Caco-2 cells form a polarised layer with tight junctions and transporters.)
A short description of data set [2]: Intrinsic clearance in human liver microsomes. Format: ADME, Microsome. The conditions noted are these: read-out: CLH. A general note: Liver microsomes are vesicles of endoplasmic reticulum, rich in cytochrome P450 enzymes.
Data set [3] in a line: Ratio of drug uptake in brain to plasma in C57/B1 mouse at […], sc administered for 24 hrs. Format: ADME, organism-based. The conditions noted are these: read-out: BPR.
A short description of data set [4]: Plasma concentration in C57/B1 mouse at 20 umol/kg, iv at 0.5 hrs. Format: ADME, organism-based. In a few lines:
(§1)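 Male C57/B1 mice dosed iv at 20 μmol/kg. Brain and plasma exposure measured 0.5 h after dose, with brain levels followed up to 6 h after dose.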

The nature of data set [5]: Drug uptake in C57/B1 mouse brain at 20 umol/kg, iv up to 6 hrs. Format: ADME, organism-based. The conditions noted are these: read-out: Drug uptake. In short, it runs like this:
as §1

Data set [6] can be described thus: Drug uptake in C57/B1 mouse brain at 20 umol/kg, iv at 0.5 hrs. The data set is classed as ADME, organism-based. Particulars: read-out: Drug uptake. In short, it runs like this:
as §1

The nature of data set [7]: Plasma concentration in C57/B1 mouse at […], sc administered for 24 hrs. The data set is classed as ADME, organism-based.

In the case of `CC(=O)N[C@@H](Cc1ccccc1)[C@H](O)CNC1CC(C)(C)Oc2sc(CC(C)(C)C)cc21` (mixture of isomers), the Papp in data set [1] worked out at 5.6 ×10⁻⁶ cm/s. Moreover, the microsomal CLint in data set [2] was 82 µL/min/mg.
Taken in the same sequence, the figures for `CC(=O)N[C@@H](Cc1ccccc1)[C@H](O)CN[C@H]1CC(C)(C)Cc2nn(CC(C)C)cc21` were 1.6 ×10⁻⁶ cm/s and 16 µL/min/mg.
Taken in the same sequence, the figures for `CC(=O)N[C@@H](Cc1ccccc1)[C@H](O)CN[C@H]1CC(C)(C)Oc2ccc(CC(C)(C)C)cc21` were 21 ×10⁻⁶ cm/s and 200 µL/min/mg.
On to `CC(=O)N[C@@H](Cc1ccccc1)[C@H](O)CNC1CC(C)(C)Cc2[nH]c(CC(C)(C)C)nc21` (mixture of isomers), for which the microsomal CLint in data set [2] was 15 µL/min/mg.
Regarding `CC(=O)N[C@@H](Cc1ccccc1)[C@H](O)CN[C@H]1CC(C)(C)Cn2nc(CC(C)(C)C)cc21`, the Papp in data set [1] was 5 ×10⁻⁶ cm/s. The microsomal CLint in data set [2] came to 70 µL/min/mg.
`CC(=O)N[C@@H](Cc1ccccc1)[C@H](O)CNC1CC(C)(C)Cc2nn(CC(C)(C)C)cc21` (mixture of isomers): the Kp at 24 h in data set [3] was 0.69. For the same compound, in data set [1], the Papp came out at 1.5 ×10⁻⁶ cm/s. The microsomal CLint in data set [2] was 25 µL/min/mg. Further, the concentration at 0.5 h in data set [4] came to 4750 nM; in data set [6], 200 nM. Further, the concentration at 6 h in data set [5] is 68 nM. The same compound came in with a concentration at 24 h in data set [7] of 450 nM.

By Papp is commonly meant the rate of passage across a membrane or cell layer, normalised by area and donor concentration.
